Results: ChEMBL document CHEMBL1129453, “3-amino-3,4-dihydro-2H-1-benzopyran derivatives as 5-HT1A receptor ligands and potential anxiolytic agents. 2. Synthesis and quantitative structure-activity relationship studies of spiro[pyrrolidine- and piperidine-2,3'(2'H)-benzopyrans]” (J Med Chem, 1996)

Key:
[1] = organism: Rattus norvegicus; assay: Effects of enantiomeric compound on adenylate cyclase activity in rat hippocampus; assay type: functional
Outline: (§1)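 Rat hippocampal membranes incubated 20 min at 30 °C with forskolin 10 μM, [α-32P]ATP 0.1 μM and test compound. Activity measured as conversion to [32P]cAMP (nM/mg protein/20 min), given as % of control. Mean ± standard error of three determinations in two experiments; Student's t-test versus 100%, p < 0.05.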

[2] = organism: Rattus norvegicus; assay: Effect of compound on Forskolin-Activated Adenylate Cyclase in Rat Hippocampi at 10e-8 M conc (p<0.05); assay type: functional; outline: as §1
[3] = Displacement of [3H]raclopride from Dopamine receptor […] of calf striatum; set-up: species or system Bos taurus
Outline: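 Calf striatum; [3H]raclopride at about its KD; haloperidol for nonspecific binding. Competition assay reporting IC50 (50% inhibition of specific binding).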

[4] = target: T1, 5-hydroxytryptamine receptor 1A (Rattus norvegicus, UniProt P19327); assay: Binding affinity to 5-hydroxytryptamine 1A receptor in rat hippocampus membranes,3H-8-OH-DPAT and buspirone for nonspecific binding (NSB); assay type: cell membranes
T1 sequence (P19327 whole entry): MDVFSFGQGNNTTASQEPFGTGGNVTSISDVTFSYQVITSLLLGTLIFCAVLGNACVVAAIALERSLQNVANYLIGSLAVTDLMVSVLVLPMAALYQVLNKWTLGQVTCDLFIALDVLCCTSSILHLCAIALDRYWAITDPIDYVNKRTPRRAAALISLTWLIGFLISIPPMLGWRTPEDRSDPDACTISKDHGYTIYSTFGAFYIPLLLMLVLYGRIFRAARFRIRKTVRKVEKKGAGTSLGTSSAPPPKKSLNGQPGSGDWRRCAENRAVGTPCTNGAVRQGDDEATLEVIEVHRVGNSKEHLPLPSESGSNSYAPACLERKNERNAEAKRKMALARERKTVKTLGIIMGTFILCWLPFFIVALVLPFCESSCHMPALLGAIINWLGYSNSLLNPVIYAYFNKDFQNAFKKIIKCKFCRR

[5] = target: D(2) dopamine receptor (Bos taurus, UniProt P20288); assay: Displacement of [3H]SDZ-205-501 from Dopamine receptor D2 in calf caudate nucleus.
Outline: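 Calf caudate nucleus; [3H]SDZ205-501 near its KD; butaclamol for nonspecific binding. Competition binding; IC50 for 50% inhibition of specific binding.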

[6] = organism: Rattus norvegicus; assay: Effect of compound on Forskolin-Activated Adenylate Cyclase in Rat Hippocampi at 10e-6 M conc; assay type: functional; outline: as §1
[7] = organism: Rattus norvegicus; assay: Effect of compound on Forskolin-Activated Adenylate Cyclase in Rat Hippocampi at 10e-7 M conc; assay type: functional; outline: as §1
[8] = target: T2, 5-hydroxytryptamine receptor 1B (Rattus norvegicus, UniProt P28564); assay: Binding affinity to 5-HT1B receptors using rat cortex+striatum + globus pallidus,[3H]-5-OH-tryptamine, and serotonin for NSB
Outline: (§2)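 Membranes from rat cortex plus striatum plus globus pallidus; [3H]-5-OH-tryptamine as radioligand at roughly its KD; serotonin defines nonspecific binding. Competition binding; IC50 taken as concentration inhibiting 50% of specific binding.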

[9] = organism: Rattus norvegicus; assay: Effect of compound on Forskolin-Activated Adenylate Cyclase in Rat Hippocampi at 0 M conc; assay type: functional; outline: as §1
[10] = Binding affinity to 5-hydroxytryptamine 2 receptor using calf frontal cortex, [3H]- ketanserin, and spiperone for NSB; set-up: species or system Bos taurus
Outline: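 Calf frontal cortex; [3H]ketanserin near its KD; nonspecific binding with spiperone. Competition binding; IC50 = concentration inhibiting 50% of specific binding.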

[11] = organism: Rattus norvegicus; assay: Effect of compound on Forskolin-Activated Adenylate Cyclase in Rat Hippocampi at 10e-9 M conc; assay type: functional; outline: as §1
[12] = organism: Rattus norvegicus; assay: Effects of enantiomeric compound on adenylate cyclase activity in rat hippocampus at 1 micro M conc; assay type: functional; outline: as §1
[13] = target: T3, Serotonin 3 receptor (5HT3) (Mus musculus, UniProt Q9JHJ5+P23979); assay: Displacement of [3H]-BRC 36694 from 5-hydroxytryptamine 3 receptor in NG108-15 cells; assay type: cell-based
T3 sequence (Q9JHJ5 whole entry): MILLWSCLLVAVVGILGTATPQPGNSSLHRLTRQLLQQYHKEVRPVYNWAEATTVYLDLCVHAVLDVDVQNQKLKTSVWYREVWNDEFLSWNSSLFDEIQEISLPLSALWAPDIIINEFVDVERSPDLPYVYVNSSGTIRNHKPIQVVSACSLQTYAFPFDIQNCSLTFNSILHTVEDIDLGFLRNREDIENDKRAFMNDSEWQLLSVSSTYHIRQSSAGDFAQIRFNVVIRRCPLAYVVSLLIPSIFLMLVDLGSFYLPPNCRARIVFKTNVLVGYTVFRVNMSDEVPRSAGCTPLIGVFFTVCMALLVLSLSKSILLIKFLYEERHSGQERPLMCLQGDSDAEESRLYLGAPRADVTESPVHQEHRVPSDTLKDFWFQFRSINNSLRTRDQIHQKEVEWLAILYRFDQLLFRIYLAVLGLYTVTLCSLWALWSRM
T3 sequence (P23979 whole entry): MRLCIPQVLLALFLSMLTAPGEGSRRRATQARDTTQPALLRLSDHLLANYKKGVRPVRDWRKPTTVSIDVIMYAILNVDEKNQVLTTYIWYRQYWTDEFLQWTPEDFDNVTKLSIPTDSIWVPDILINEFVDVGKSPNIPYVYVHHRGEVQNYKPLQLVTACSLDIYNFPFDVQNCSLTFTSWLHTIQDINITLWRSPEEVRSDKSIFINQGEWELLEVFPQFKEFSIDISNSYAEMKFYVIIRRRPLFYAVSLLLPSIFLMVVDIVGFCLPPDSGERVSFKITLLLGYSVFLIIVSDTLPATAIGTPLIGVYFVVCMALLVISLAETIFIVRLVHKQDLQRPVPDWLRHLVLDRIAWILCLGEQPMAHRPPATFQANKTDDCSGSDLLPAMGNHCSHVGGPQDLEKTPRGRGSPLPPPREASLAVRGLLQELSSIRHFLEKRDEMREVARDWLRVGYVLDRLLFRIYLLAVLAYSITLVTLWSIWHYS
Outline: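 NG108-15 cells; [3H]-BRC 36694 at approximately its KD; ICS 205930 for nonspecific binding. Competition binding expressed as IC50 against specific binding.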

[14] = organism: Rattus norvegicus; assay: Effect of compound on Forskolin-Activated Adenylate Cyclase in Rat Hippocampi at 10e-10 M conc; assay type: functional; outline: as §1
[15] = target: T1, 5-hydroxytryptamine receptor 1A; assay: Compound was evaluated for binding affinity on 5-hydroxytryptamine 1A receptor in rat hippocampus membranes,3H-8-OH-DPAT and buspirone for nonspecific binding; assay type: cell membranes
Outline: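 Rat hippocampal membranes in competition binding against [³H]-8-OH-DPAT, with the radioligand at roughly its KD. […] IC50 was taken as the concentration inhibiting 50% of specific binding.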

[16] = target: T2, 5-hydroxytryptamine receptor 1B; assay: Compound was evaluated for binding affinity on 5-HT1B receptors using rat cortex+striatum+ globus pallidus,[ 3H]-5-OH-tryptamine, and serotonin for NSB.; assay type: tissue-based; outline: as §2
[17] = organism: Rattus norvegicus; assay: Effects of enantiomeric compound on adenylate cyclase activity in rat hippocampus at 10e-6 M; assay type: functional; outline: as §1
[18] = organism: Rattus norvegicus; assay: Effects of enantiomeric compound on adenylate cyclase activity in rat hippocampus at 1 uM; assay type: functional; outline: as §1
[19] = organism: Rattus norvegicus; assay: Effects of enantiomeric compound on adenylate cyclase activity in rat hippocampus at 10e-5 M; assay type: functional; outline: as §1
[20] = organism: Rattus norvegicus; assay: Effects of enantiomeric compound on adenylate cyclase activity in rat hippocampus at 10e-7 M; assay type: functional; outline: as §1
[21] = organism: Rattus norvegicus; assay: Effects of enantiomeric compound on adenylate cyclase activity in rat hippocampus at 10e-8 M; assay type: functional; outline: as §1

Sequence of D(2) dopamine receptor (P20288 whole entry): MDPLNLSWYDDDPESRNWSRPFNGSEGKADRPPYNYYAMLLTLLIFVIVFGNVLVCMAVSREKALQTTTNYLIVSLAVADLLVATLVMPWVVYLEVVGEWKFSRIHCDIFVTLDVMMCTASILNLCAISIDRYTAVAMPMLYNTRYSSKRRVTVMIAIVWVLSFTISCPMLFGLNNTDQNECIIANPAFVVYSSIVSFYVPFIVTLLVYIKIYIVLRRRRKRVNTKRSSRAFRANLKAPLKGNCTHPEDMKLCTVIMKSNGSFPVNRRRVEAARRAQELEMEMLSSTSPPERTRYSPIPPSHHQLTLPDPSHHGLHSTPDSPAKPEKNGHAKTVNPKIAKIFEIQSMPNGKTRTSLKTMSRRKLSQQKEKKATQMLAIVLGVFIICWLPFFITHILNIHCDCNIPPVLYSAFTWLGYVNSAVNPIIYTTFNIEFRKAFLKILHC
T2 sequence (P28564 whole entry): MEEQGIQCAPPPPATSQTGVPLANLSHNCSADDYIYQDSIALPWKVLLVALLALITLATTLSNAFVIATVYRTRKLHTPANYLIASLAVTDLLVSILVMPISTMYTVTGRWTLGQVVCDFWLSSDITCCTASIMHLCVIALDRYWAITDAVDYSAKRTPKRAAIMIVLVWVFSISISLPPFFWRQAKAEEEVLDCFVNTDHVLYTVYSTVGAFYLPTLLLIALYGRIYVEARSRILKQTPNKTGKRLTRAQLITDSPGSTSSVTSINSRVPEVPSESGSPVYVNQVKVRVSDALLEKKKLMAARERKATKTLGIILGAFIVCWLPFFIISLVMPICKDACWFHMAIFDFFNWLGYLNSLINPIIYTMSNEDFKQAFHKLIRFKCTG

Structure (SMILES)	IC50 [3]	IC50 [4]	IC50 [5]	IC50 [8]	IC50 [10]	IC50 [13]	also measured
COc1cccc2c1CC1(CCCN1CCCCN1C(=O)CC3(CCCC3)CC1=O)CO2 (single isomer, unassigned; (+))	22.4 µM	0.00672 µM	1.31 µM	1.3 µM	0.886 µM	12.1 µM	Effect [1]: 98%; Effect [2]: 88%; Effect [6]: 82%; Effect [7]: 84%; Effect [9]: 100%; Effect [11]: 91%; Effect [12]: 79%; Effect [14]: 97%
CCCN1C(=O)CCC12COc1cccc(OC)c1C2 (configuration not stated)		14.2 µM		> 100 µM	793 µM	> 100 µM	
CCCN(CCCCN1C(=O)CC2(CCCC2)CC1=O)C1COc2cccc(OC)c2C1 (single isomer, unassigned; (-))					5 µM		
CCCN1CCCC12COc1cccc(O)c1C2 (configuration not stated)	> 1000 µM		71.4 µM	> 100 µM	364 µM	7.93 µM	IC50 [15]: 0.0385 µM
CCCN(CCCCN1C(=O)CC2(CCCC2)CC1=O)C1COc2cccc(OC)c2C1 (single isomer, unassigned; (+))			0.02 µM		3 µM		
COc1cccc2c1CC1(CCCCN1CCCCN1C(=O)CC3(CCCC3)CC1=O)CO2 (configuration not stated)	23.4 µM	0.00881 µM	2.84 µM	2.21 µM	2.91 µM	41.4 µM	
CCCN1CCCC12COc1cccc(OCCCCN3C(=O)CC4(CCCC4)CC3=O)c1C2 (configuration not stated)		0.101 µM		2.7 µM	67.3 µM	3.97 µM	
COc1cccc2c1CC1(CCCCN1CCCCNS(=O)(=O)c1ccc(C)cc1)CO2 (configuration not stated)	38 µM	0.068 µM	4.22 µM	51.1 µM	21.1 µM	118 µM	
O=C1CC2(CCCC2)CC(=O)N1CCCCN1CCCC12COc1ccccc1C2 (configuration not stated)		0.178 µM		3.8 µM	5.95 µM	12.5 µM	
O=C1CC2(CCCC2)CC(=O)N1CCCCN1CCN(c2ncccn2)CC1 [BUSPIRONE]	270 µM				10 µM		
O=C1c2ccccc2S(=O)(=O)N1CCCCN1CCN(c2ncccn2)CC1 [IPSAPIRONE]					7.5 µM		
COc1cccc2c1CC1(CCCN1CCCCN1C(=O)CC3(CCCC3)CC1=O)CO2 (stereo in doubt; 11a)		0.0106 µM		3.8 µM	6.61 µM	30.7 µM	
CCCN(CCCCN1C(=O)CC2(CCCC2)CC1=O)C1COc2cccc(OC)c2C1 (stereo in doubt; 2)					1 µM		
CCCN(CCC)C1CCc2cccc(O)c2C1 (configuration not stated) [8-OH-DPAT]					49 µM		
CCCN1CCCC12COc1ccccc1C2 (configuration not stated)		1.3 µM		> 1000 µM	233 µM	14.5 µM	
COc1cccc2c1CC1(CCCCN1CCCCNC(=O)c1ccc(F)cc1)CO2 (configuration not stated)	38.3 µM	0.0628 µM	4.3 µM		8.39 µM	66.5 µM	IC50 [16]: 11.2 µM
COc1cccc2c1CC1(CCCN1C(C)=O)CO2 (configuration not stated)		81.4 µM		246 µM	> 100 µM	> 100 µM	
CCCN(CCC)C1COc2cccc(OC)c2C1 (configuration not stated)					60 µM		
CCCN1CCCC12COc1cccc(OC)c1C2 (configuration not stated)	120 µM	0.0746 µM	6.55 µM	11 µM	112 µM	3.59 µM	
COc1cccc2c1CC1(CCCN1CCCCN1C(=O)CC3(CCCC3)CC1=O)CO2 (single isomer, unassigned; (-))	23.3 µM		11.3 µM	31.1 µM	13.9 µM	10.6 µM	Effect [17]: 86%; Effect [1]: 101%; Effect [18]: 101%; Effect [19]: 81%; Effect [20]: 92%; Effect [21]: 98%
CCCN1CCCCC12COc1cccc(OC)c1C2 (configuration not stated)	100 µM	0.42 µM	14.7 µM	69.1 µM	41.4 µM	14.9 µM	
COc1cccc2c1CC1(CCCN1)CO2 (configuration not stated)		0.298 µM		4.4 µM	71.4 µM	10.2 µM	
COc1cccc2c1CC1(CCC(=O)N1)CO2 (configuration not stated)		4.37 µM		> 10 µM	> 100 µM	> 100 µM	
